Results reported in ChEMBL document CHEMBL3621103, “Chemical Synthesis and Biological Activities of 20S,24S/R-Dihydroxyvitamin D3 Epimers and Their 1α-Hydroxyl Derivatives” (J Med Chem, 2015).
Activity calls are given as the source filed them. The calls are words filed in the database; no cut-off is given here.

Legend:
[1] = target: T1, Vitamin D3 receptor (Homo sapiens, UniProt P11473); assay: Transactivation of VDR in human HaCaT cells after 24 hrs by luciferase reporter gene assay; type: cell-based
T1 sequence (P11473 whole entry): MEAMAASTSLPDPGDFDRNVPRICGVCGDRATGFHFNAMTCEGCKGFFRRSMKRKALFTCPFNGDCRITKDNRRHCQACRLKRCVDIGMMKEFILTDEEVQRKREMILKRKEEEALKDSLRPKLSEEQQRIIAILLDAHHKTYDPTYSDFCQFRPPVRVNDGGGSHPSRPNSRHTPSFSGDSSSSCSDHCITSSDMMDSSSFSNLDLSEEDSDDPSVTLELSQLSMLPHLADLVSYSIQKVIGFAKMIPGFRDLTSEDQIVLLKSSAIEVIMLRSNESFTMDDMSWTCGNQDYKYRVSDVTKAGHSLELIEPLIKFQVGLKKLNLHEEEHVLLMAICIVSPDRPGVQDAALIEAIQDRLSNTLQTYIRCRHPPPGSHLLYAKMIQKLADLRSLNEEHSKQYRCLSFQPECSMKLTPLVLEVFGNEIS

[2] = Antiinflammatory activity in DBA/1 mouse splenocytes assessed as IFNgamma production at 100 nM after 2 hrs by ELISA (reference value: 731 +/- 15 pg/ml); type: functional, Splenocyte
[3] = Upregulation of LAIR-1 expression in DBA/1 mouse splenocytes at 10^-7 M after overnight incubation by flow cytometric analysis (reference value: 973 +/- 95); type: functional, cell-based; settings: Splenocyte
Outline: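 Splenocytes isolated from DBA/1 mice were cultured overnight with secosteroid at 10−7 M or vehicle control. Cells were stained with fluorochrome-labelled anti-CD4 and anti-LAIR-1 antibodies and analysed by multiparameter flow cytometry, gating on CD4 cells. At least 10 000 cells were counted per sample. Read-out is LAIR-1 mean fluorescence, given as the mean of two separate analyses ± SD.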

[4] = target: T1, Vitamin D3 receptor; assay: Transactivation of VDR in human Caco2 cells after 24 hrs by luciferase reporter gene assay; type: cell-based, Caco-2
[5] = target: T2, Vitamin D3 receptor (Homo sapiens) (UniProt P11473); assay: Transactivation of VDR in human Caco2 cells up to 1000 nM after 24 hrs by luciferase reporter gene assay; type: cell-based; settings: Caco-2
T2 sequence (whole entry): T1 sequence (P11473 whole entry)
Outline: (§1)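 Cells were lentivirally transduced with a VDRE-luciferase reporter and selected 1 week with puromycin (1 µg/mL). Seeded at 1000 cells/well in FBS-free medium for 24 h, then treated 24 h with secosteroids in DMSO (0.1% final; 0.1% DMSO as vehicle control). Luciferase read by ONE-Glo. Triplicate per concentration; EC50 reported.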

[6] = target: T2, Vitamin D3 receptor (Homo sapiens); assay: Transactivation of VDR in human HaCaT cells up to 1000 nM after 24 hrs by luciferase reporter gene assay; type: cell-based; outline: as §1
[7] = target: T3, 25-hydroxyvitamin D-1 alpha hydroxylase, mitochondrial (Mus musculus) (UniProt O35084); assay: Substrate activity at mouse CYP27B1 assessed as 1alpha-hydroxylation by measuring ratio of Kcat to Km after 2 mins by reverse-phase HPLC analysis
T3 sequence (whole entry): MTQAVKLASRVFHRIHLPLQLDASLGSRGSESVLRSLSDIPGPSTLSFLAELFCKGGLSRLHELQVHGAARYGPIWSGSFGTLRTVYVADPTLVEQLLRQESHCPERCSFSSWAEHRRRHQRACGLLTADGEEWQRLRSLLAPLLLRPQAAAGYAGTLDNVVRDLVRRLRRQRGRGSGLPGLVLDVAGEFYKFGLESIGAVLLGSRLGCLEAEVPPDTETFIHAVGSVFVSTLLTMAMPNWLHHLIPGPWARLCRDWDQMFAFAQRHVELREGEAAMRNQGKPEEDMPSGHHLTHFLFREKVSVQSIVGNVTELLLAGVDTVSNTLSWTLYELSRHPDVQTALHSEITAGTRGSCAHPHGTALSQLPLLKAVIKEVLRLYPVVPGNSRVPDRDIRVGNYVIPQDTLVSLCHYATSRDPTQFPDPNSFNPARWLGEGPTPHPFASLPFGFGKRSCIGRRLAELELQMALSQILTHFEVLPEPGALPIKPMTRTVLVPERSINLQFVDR
Outline: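 Substrates incorporated into dioleoylphosphatidylcholine/cardiolipin vesicles over a range of concentrations and incubated 2 min. Products extracted with dichloromethane and quantified by reverse-phase C18 HPLC. Km and kcat from a Michaelis–Menten fit (±SE of fit); kcat/Km expressed per mmol/mol phospholipid.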

Row | SMILES | EC50 [1] [nM] | Activity [2] [pg/mL] | Flu intensity [3] | EC50 [4] [nM] | Activity [5] | Activity [6] | Ratio [7] [min⁻¹]
1 | C=C1/C(=C\C=C2/CCC[C@@]3(C)[C@H]2CC[C@@H]3[C@@](C)(O)CC[C@@H](O)C(C)C)C[C@@H](O)C[C@@H]1O | 64.9 | 291 | 2100 | 66.9 |  |  | 
2 | C=C1/C(=C\C=C2/CCC[C@]3(C)[C@@H]([C@H](C)OCCC(C)(C)O)CC[C@@H]23)C[C@@H](O)C[C@@H]1O [MAXACALCITOL] | 37.9 | 356 | 1510 | 40.8 |  |  | 
3 | C=C1CC[C@H](O)C/C1=C/C=C1\CCC[C@@]2(C)[C@H]1CC[C@@H]2[C@@](C)(O)CC[C@@H](O)C(C)C |  | 465 | 1910 |  | inactive | inactive | 3.9
4 | C=C1CC[C@H](O)C/C1=C/C=C1\CCC[C@@]2(C)[C@H]1CC[C@@H]2[C@@](C)(O)CC[C@H](O)C(C)C |  | 923 | 1540 |  | inactive | inactive | 0.71
5 | C=C1/C(=C\C=C2/CCC[C@]3(C)[C@@H]([C@H](C)CCCC(C)(C)O)CC[C@@H]23)C[C@@H](O)C[C@@H]1O |  |  | 1640 |  |  |  | 
6 | C=C1/C(=C\C=C2/CCC[C@@]3(C)[C@H]2CC[C@@H]3[C@@](C)(O)CC[C@H](O)C(C)C)C[C@@H](O)C[C@@H]1O | 271 | 589 | 1820 | 208 |  |  | 
